In ChEMBL document CHEMBL4334439, “Discovery, Optimization, and Target Identification of Novel Potent Broad-Spectrum Antiviral Inhibitors” (J Med Chem, 2019):

Columns and labels:
[1] = test system: Middle East respiratory syndrome-related coronavirus; assay: Antiviral activity against MERS-CoV infected in human Caco2 cells assessed as inhibition of viral replication measured at 18 hrs post-infection by plaque formation assay; format: functional, organism-based; details: Caco-2, 18 h
[2] = Selectivity index, ratio of CC50 for human Huh7.5.1 cells to EC50 for EGFP-fused HCV JFH-1 harboring K78E/E2-G451R/NS3-M260K/NS5A-T462I mutant infected in human Huh7.5.1 cells; format: toxicity, cell-based; details: read-out: Ratio CC50/EC50
Hepatitis C virus [3] = assay: Antiviral activity against EGFP-fused HCV JFH-1 harboring K78E/E2-G451R/NS3-M260K/NS5A-T462I mutation infected in human Huh7.5.1 cells assessed as reduction in viral RNA level after 2 days in presence of IFNalpha by qRT-PCR analysis; format: functional, organism-based; details: Hepacivirus hominis
Procedure, shortened: (§1)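 Huh7.5.1 cells at 1×10^4/well, grown overnight at 37 °C. HCVcc was mixed with serially diluted compound (top 30 or 6 μM), given alone or with the named drug, and added to the cells. Viral RNA was read by qRT-PCR after 2 days. EC50 is the concentration giving 50% RNA reduction.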

Hepatitis C virus [4] = assay: Antiviral activity against EGFP-fused HCV JFH-1 harboring K78E/E2-G451R/NS3-M260K/NS5A-T462I mutation infected in human Huh7.5.1 cells assessed as reduction in viral RNA level after 2 days in presence of cyclosporin A by qRT-PCR analysis; format: functional, organism-based; details: Hepacivirus hominis; procedure, shortened: as §1
Hepatitis C virus [5] = assay: Antiviral activity against EGFP-fused HCV JFH-1 harboring K78E/E2-G451R/NS3-M260K/NS5A-T462I mutation infected in human Huh7.5.1 cells assessed as reduction in viral RNA level after 2 days in presence of daclatasvir by qRT-PCR analysis; format: functional, organism-based; details: Hepacivirus hominis; procedure, shortened: as §1
Hepatitis C virus [6] = assay: Antiviral activity against EGFP-fused HCV JFH-1 harboring K78E/E2-G451R/NS3-M260K/NS5A-T462I mutation infected in human Huh7.5.1 cells assessed as combination index after 2 days in presence of daclatasvir by qRT-PCR analysis; format: functional, Hepacivirus hominis
Procedure, shortened: (§2)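 In HCVcc-infected Huh7.5.1 cells (1×10^4/well, overnight, 37 °C), compound was given at various concentrations alone or with the named approved antiviral. After 2 days HCV RNA was quantified by qRT-PCR to derive the combination index.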

Hepatitis C virus [7] = assay: Antiviral activity against EGFP-fused HCV JFH-1 harboring K78E/E2-G451R/NS3-M260K/NS5A-T462I mutation infected in human Huh7.5.1 cells assessed as combination index after 2 days in presence of telaprevir by qRT-PCR analysis; format: functional, Hepacivirus hominis; procedure, shortened: as §2
Hepatitis C virus [8] = assay: Antiviral activity against HCV JFH-1 pseudotyped viral particle infected in HEK293T cells cotransfected with pCDN3.1-JFH1-cE1E2 plasmid encoding envelope with full length JFH1 and pNL4-3R-E-luciferase construct by luciferase reporter gene assay; format: functional, organism-based, Hepacivirus hominis; details: JFH-1, HEK-293T
Procedure, shortened: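 HCVpp came from HEK293T co-transfected with the JFH1 E1E2 plasmid and pNL4-3R-E-luciferase. Supernatant was harvested at 48 h, filtered and luciferase-standardised for input. Virus was mixed with serially diluted compound (top 30 or 6 μM) and added to cells. Luminescence was read; EC50 is 50% signal reduction.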

Chikungunya virus = assay: Antiviral activity against CHIKV infected in African green monkey Vero cells assessed as reduction in viral titre measured at 36 hrs post infection; format: functional, organism-based
Huh7.5.1 = assay: Cytotoxicity against human Huh7.5.1 cells infected with DENV assessed as decrease in cell viability after 48 hrs by WST1 assay; format: cell-based; details: Huh-7.5.1, 48 h
Procedure, shortened: (§3)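 Cells at 1×10^4/well, cultured overnight at 37 °C, were incubated 48 h with serially diluted compound. Viability was read by WST-1 absorbance (OD450/OD630).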

[9] = Cytotoxicity against African green monkey Vero cells infected with CHIKV assessed as decrease in cell viability after 48 hrs by WST1 assay; format: cell-based; details: chlorocebus sabaeus; procedure, shortened: as §3
[10] = Cytotoxicity against human RD cells infected with EV71 assessed as decrease in cell viability after 48 hrs by WST1 assay; format: cell-based
Procedure, shortened: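 Cells seeded at 1 × 10^4 per well and cultured overnight at 37 °C, then incubated 48 h with serially diluted compounds. Viability read with WST-1 reagent as absorbance at OD450/OD630.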

[11] = Cytotoxicity against African green monkey Vero cells infected with RSV assessed as decrease in cell viability after 48 hrs by WST1 assay; format: cell-based; details: chlorocebus sabaeus; procedure, shortened: as §3
[12] = Selectivity index, ratio of CC50 for human Huh7.5.1 cells to EC50 for DENV infected in human Huh7.5.1 cells; format: toxicity, cell-based; details: read-out: Ratio CC50/EC50
Procedure, shortened: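 SI from two assays. Antiviral: Huh7.5.1 cells infected with DENV II or ZIKV at MOI 0.1; viral RNA measured by qRT-PCR after 3 days; EC50 taken at 50% RNA reduction. Cytotoxicity: cells seeded at 1×10^4/well, given serially diluted compound for 48 h, then WST-1 absorbance (OD450/OD630) read for CC50.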

[13] = Selectivity index, ratio of CC50 for human RD cells to EC50 for EV71(FY)-Luc infected in human RD cells; format: toxicity, cell-based; details: read-out: Ratio CC50/EC50
Procedure, shortened: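 RD cells seeded at 1×10^4/well and cultured overnight, then infected with EV71(FY)-Luc at MOI 1 and treated with compound straight away. EC50 is the 50% drop in luminescence or RNA. CC50 comes from a 48 h serial-dilution exposure at 1×10^4 cells/well, read by WST-1 (OD450/OD630).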

[14] = Inhibition of C-terminal 6-His tagged recombinant human DHODH N-terminal domain delta29 mutant expressed in Escherichia coli BL21(DE3) using dihydroorotate as substrate measured every 30 secs for 6 mins by DCIP dye based assay
Procedure, shortened: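 Enzyme purified by HisTrap then size exclusion. Reaction started with 500 μM dihydroorotate. DCIP decrease read at 600 nm. Inhibition = (1 − Vi/V0) × 100. IC50 from 8–9 concentrations in triplicate by sigmoidal fit.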

Hepatitis C virus [15] = assay: Ratio of EC50 for antiviral activity against HCV infected in human Huh7.5.1 cells assessed as decrease in viral infection in presence of uridine to EC50 for antiviral activity against HCV infected in human Huh7.5.1 cells assessed as decrease in viral infection in absence of uridine; format: functional, Hepacivirus hominis
Procedure, shortened: (§4)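 HCV antiviral EC50 in Huh7.5.1 cells was measured with 0.5 mM uridine supplemented, and compared with the EC50 obtained without uridine.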

Hepatitis C virus [16] = assay: Antiviral activity against HCV infected in human Huh7.5.1 cells assessed as decrease in viral infection in presence of uridine; format: functional, organism-based, Hepacivirus hominis; details: Huh-7.5.1; procedure, shortened: as §4
Homo sapiens = species on record: Homo sapiens; assay: Potency index, ratio of teriflunomide IC50 to test compound IC50 for C-terminal 6-His tagged recombinant human DHODH N-terminal domain delta29 mutant expressed in Escherichia coli BL21(DE3)
Procedure, shortened: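 DCIP assay: His6-Δ29 human DHODH at 10 nM final in 50 mM HEPES pH 7.7, 150 mM KCl, 0.1% Triton X-100, with 100 μM UQ0 and 120 μM DCIP, preincubated 5 min at RT. Reaction started with 500 μM dihydroorotate; A600 read every 30 s for 6 min.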

[17] = Cytotoxicity against African green monkey Vero cells infected with SFTSV measured after 48 hrs by WST1 assay; format: cell-based; details: chlorocebus sabaeus; procedure, shortened: as §3

For `CCN(CC)c1ccc(Oc2ccc(-c3[nH]c4cccc(F)c4c(=O)c3C)cc2F)cc1`, the EC50 [1] was 0.333 µM, the selectivity ratio [2] was over 416 and the Activity (Hepatitis C virus [3]) was “Dose-dependent effect”. For the same molecule, the Activity (Hepatitis C virus [4]) was “Dose-dependent effect”, the Activity (Hepatitis C virus [5]) was “Dose-dependent effect” and the CI (Hepatitis C virus [6]) was “>=10 - 50”. The CI (Hepatitis C virus [7]) was “>=10 - 50”, the EC50 (Hepatitis C virus [8]) was over 50 µM and the EC50 (Chikungunya virus) was 0.26 µM. It also gave an EC50 (Huh7.5.1) of over 2.5 µM, a CC50 at 48 h [9] of over 2.5 µM and a CC50 at 48 h [10] of over 2.5 µM. The CC50 at 48 h [11] was over 2.5 µM, the selectivity ratio [12] was over 357 and the selectivity ratio [13] was over 625. The IC50 [14] was 0.06 µM, the “Ratio EC50” value (Hepatitis C virus [15]) was 200 and the EC50 (Hepatitis C virus [16]) was 2.8 µM. For the same molecule, the Ratio IC50 (Homo sapiens) was 4 and the CC50 at 48 h [17] was over 2.5 µM.
